Experiments:
A2780 = assay: Cytotoxicity against human A2780 cells at 1 uM after 72 hrs by MTT assay; type: functional; settings: A2780, 72 h, read-out: GI
How it was run: (§1)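 Cells plated at 2000–5000/well, attached overnight at 37 °C. DMSO stocks (100 mM) serially diluted in medium to a final 1 µM, tested in duplicate wells. Exposure 72 h at 37 °C, 5% CO₂. MTT (5 mg/mL, 10 µL) added for 4 h. Lysis in 10% SDS / 5% isopropanol / 0.012 N HCl, then OD read at 580–680 nm.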

HT-29 = assay: Cytotoxicity against human HT-29 cells at 1 uM after 72 hrs by MTT assay; type: functional; settings: HT-29, 72 h, read-out: GI; how it was run: as §1
HL-60 = assay: Cytotoxicity against human HL60 cells at 1 uM after 72 hrs by MTT assay; type: functional; settings: HL-60, 72 h, read-out: GI; how it was run: as §1
HeLa = assay: Cytotoxicity against human HeLa cells at 1 uM after 72 hrs by MTT assay; type: functional; settings: read-out: GI; how it was run: as §1
MCF7 [1] = assay: Cytotoxicity against human MCF7 cells at 1 uM after 72 hrs by MTT assay; type: functional; settings: MCF7, 72 h, read-out: GI; how it was run: as §1
DU-145 = assay: Cytotoxicity against human DU145 cells at 1 uM after 72 hrs by MTT assay; type: functional; settings: DU-145, 72 h, read-out: GI; how it was run: as §1
NCI-H460 = assay: Cytotoxicity against human NCI-H460 cells at 1 uM after 72 hrs by MTT assay; type: functional; settings: NCI-H460, 72 h, read-out: GI; how it was run: as §1
A-375 = assay: Cytotoxicity against human A375 cells at 1 uM after 72 hrs by MTT assay; type: functional; settings: A-375, 72 h, read-out: GI
How it was run: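 Cells plated at 2000–5000/well, attached overnight at 37 °C. DMSO stocks (100 mM) serially diluted in medium to a final 1 µM, tested in duplicate wells. MTT (5 mg/mL, 10 µL) added for 4 h. Lysis in 10% SDS / 5% isopropanol / 0.012 N HCl, then OD read at 580–680 nm.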

MCF7 [2] = assay: Cytotoxicity against human MCF7 cells after 72 hrs by MTT assay; type: functional, cell-based; settings: MCF7, 72 h
How it was run: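 MCF-7 cells exposed to compound for 72 h and read by MTT. At least six replicate wells per assay, run on three separate occasions. IC₅₀ given as mean with standard deviation.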

[3] = Apparent permeability from apical to basolateral side in human Caco2 cells at 10 uM after 90 mins by LC-MS/MS analysis; type: ADME, cell-based, Caco-2; settings: Caco-2

Row | Structure (SMILES) | inhibition of growth at 1 µM (A2780) | inhibition of growth at 1 µM (HT-29) | inhibition of growth at 1 µM (HL-60) | inhibition of growth at 1 µM (HeLa) | inhibition of growth at 1 µM (MCF7 [1]) | inhibition of growth at 1 µM (DU-145) | inhibition of growth at 1 µM (NCI-H460) | inhibition of growth at 1 µM (A-375) | IC50 (MCF7 [2]) | Papp A→B at 1.5 h, 10 µM [3]
1 | CO[C@H]1C(=O)[C@]2(C)[C@@H](OC)C[C@H]3OC[C@@]3(OC(C)=O)[C@H]2[C@H](OC(=O)c2ccccc2)[C@]2(O)C[C@H](OC(=O)[C@H](O)[C@@H](NC(=O)c3ccccc3)c3ccccc3)C(C)=C1C2(C)C | 95.2% | 87.5% | 97.2% | 102% | 92.1% | 86.4% | 85% | 89.7% |  | 
2 | CO[C@H]1C(=O)[C@]2(C)CC[C@H]3OC[C@@]3(OC(C)=O)[C@H]2[C@H](OC(=O)c2ccccc2)[C@]2(O)C[C@H](OC(=O)[C@H](O)[C@@H](NC(=O)OC(C)(C)C)c3ccccc3)C(C)=C1C2(C)C |  |  |  | 101% |  |  |  |  | 3.33 nM | 3.64 ×10⁻⁶ cm/s
3 | CO[C@H]1C[C@H]2OC[C@@]2(OC(C)=O)[C@H]2[C@H](OC(=O)c3ccccc3)[C@]3(O)C[C@H](OC(=O)[C@H](O)[C@@H](NC(=O)c4ccccc4)c4ccccc4)C(C)=C([C@@H](OC(=O)N(C)C)C(=O)[C@]12C)C3(C)C | 96.3% | 87.9% | 97.5% | 102% | 85.7% | 87.1% | 86.5% | 87.7% |  | 2.94 ×10⁻⁶ cm/s
4 | CO[C@H]1C[C@H]2OC[C@@]2(OC(C)=O)[C@H]2[C@H](OC(=O)c3ccccc3)[C@]3(O)C[C@H](OC(=O)[C@H](O)[C@@H](NC(=O)OC(C)(C)C)c4ccccn4)C(C)=C([C@@H](OC(=O)N(C)C)C(=O)[C@]12C)C3(C)C |  |  |  | 100% |  |  |  |  |  | 3.02 ×10⁻⁶ cm/s
5 | COC(=O)O[C@H]1C(=O)[C@]2(C)[C@@H](OC)C[C@H]3OC[C@@]3(OC(C)=O)[C@H]2[C@H](OC(=O)c2ccccc2)[C@]2(O)C[C@H](OC(=O)[C@H](O)[C@@H](NC(=O)c3ccccc3)c3ccccc3)C(C)=C1C2(C)C | 95.8% | 88.8% | 96.8% | 101% | 95.5% | 86.2% | 86.4% | 94.2% |  | 4.38 ×10⁻⁶ cm/s
6 | CO[C@H]1C(=O)[C@]2(C)[C@@H](OC(=O)N(C)C)C[C@H]3OC[C@@]3(OC(C)=O)[C@H]2[C@H](OC(=O)c2ccccc2)[C@]2(O)C[C@H](OC(=O)[C@H](O)[C@@H](NC(=O)c3ccccc3)c3ccccc3)C(C)=C1C2(C)C | 95.6% | 89.4% | 97.8% | 103% | 90.8% | 85.8% | 87.7% | 88.4% | 64.7 nM | 3.27 ×10⁻⁶ cm/s
7 | CO[C@H]1C(=O)[C@]2(C)[C@@H](OC(=O)N(C)C)C[C@H]3OC[C@@]3(OC(C)=O)[C@H]2[C@H](OC(=O)c2ccccc2)[C@]2(O)C[C@H](OC(=O)[C@H](O)[C@@H](NC(=O)OC(C)(C)C)c3ccccn3)C(C)=C1C2(C)C |  |  |  | 103% |  |  |  |  | 46.6 nM | 4.41 ×10⁻⁶ cm/s
8 | COC(=O)O[C@H]1C[C@H]2OC[C@@]2(OC(C)=O)[C@H]2[C@H](OC(=O)c3ccccc3)[C@]3(O)C[C@H](OC(=O)[C@H](O)[C@@H](NC(=O)c4ccccc4)c4ccccc4)C(C)=C([C@@H](OC)C(=O)[C@]12C)C3(C)C | 96.9% | 89.7% | 97.8% | 102% | 107% | 88.3% | 90.3% | 94% |  | 3.32 ×10⁻⁶ cm/s
9 | COC(=O)O[C@H]1C[C@H]2OC[C@@]2(OC(C)=O)[C@H]2[C@H](OC(=O)c3ccccc3)[C@]3(O)C[C@H](OC(=O)[C@H](O)[C@@H](NC(=O)OC(C)(C)C)c4ccccn4)C(C)=C([C@@H](OC)C(=O)[C@]12C)C3(C)C |  |  |  | 102% |  |  |  |  |  | 4.53 ×10⁻⁶ cm/s
10 | CO[C@H]1C(=O)[C@]2(C)[C@@H](OC)C[C@H]3OC[C@@]3(OC(C)=O)[C@H]2[C@H](OC(=O)c2ccccc2)[C@]23OC(=O)O[C@H]2[C@H](OC(=O)[C@H](O)[C@@H](NC(=O)c2ccccc2)c2ccccc2)C(C)=C1C3(C)C | 96.7% | 89.4% | 96.6% | 101% | 96% | 87.8% | 87.9% | 90.8% | 6.93 nM | 1.48 ×10⁻⁶ cm/s

— ChEMBL document CHEMBL3098054, “The synthesis of novel taxoids for oral administration” (Bioorg Med Chem, 2014)
